According to ChEMBL document CHEMBL4725242, “Discovery of GS-9688 (Selgantolimod) as a Potent and Selective Oral Toll-Like Receptor 8 Agonist for the Treatment of Chronic Hepatitis B” (J Med Chem, 2020):

How the values were obtained:
Toll-like receptor 7 = target: T1, Toll-like receptor 7 (Homo sapiens, UniProt Q9NYK1); test: Agonist activity at TLR7 in human cryopreserved PBMC assessed as induction of IFNalpha production measured after 24 hrs
T1 sequence (Q9NYK1 whole entry): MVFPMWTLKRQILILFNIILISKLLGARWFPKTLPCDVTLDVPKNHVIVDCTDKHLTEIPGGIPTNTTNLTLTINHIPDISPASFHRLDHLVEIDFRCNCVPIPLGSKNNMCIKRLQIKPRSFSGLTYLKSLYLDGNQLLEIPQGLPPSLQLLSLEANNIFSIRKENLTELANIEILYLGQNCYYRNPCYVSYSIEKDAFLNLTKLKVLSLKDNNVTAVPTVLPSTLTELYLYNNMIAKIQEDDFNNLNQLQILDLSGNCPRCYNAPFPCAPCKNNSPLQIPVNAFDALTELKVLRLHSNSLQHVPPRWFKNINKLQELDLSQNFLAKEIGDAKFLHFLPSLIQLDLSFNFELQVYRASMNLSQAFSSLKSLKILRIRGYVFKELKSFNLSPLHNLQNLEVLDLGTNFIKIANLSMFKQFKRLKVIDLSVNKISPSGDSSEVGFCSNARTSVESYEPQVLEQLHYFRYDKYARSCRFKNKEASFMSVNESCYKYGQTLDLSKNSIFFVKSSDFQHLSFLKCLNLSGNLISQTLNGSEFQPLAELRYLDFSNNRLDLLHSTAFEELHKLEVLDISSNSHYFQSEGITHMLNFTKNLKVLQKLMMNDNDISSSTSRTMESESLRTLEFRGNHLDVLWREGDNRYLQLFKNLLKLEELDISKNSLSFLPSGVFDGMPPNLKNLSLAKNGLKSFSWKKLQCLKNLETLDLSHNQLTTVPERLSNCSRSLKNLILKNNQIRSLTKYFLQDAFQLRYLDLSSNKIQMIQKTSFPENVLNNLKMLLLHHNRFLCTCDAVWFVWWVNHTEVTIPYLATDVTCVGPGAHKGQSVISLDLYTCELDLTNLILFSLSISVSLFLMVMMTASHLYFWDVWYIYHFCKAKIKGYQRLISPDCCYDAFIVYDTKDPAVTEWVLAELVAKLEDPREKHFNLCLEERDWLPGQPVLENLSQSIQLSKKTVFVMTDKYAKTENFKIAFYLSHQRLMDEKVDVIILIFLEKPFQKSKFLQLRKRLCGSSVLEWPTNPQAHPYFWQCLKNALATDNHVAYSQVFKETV
How it was run: (§1)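 Cryopreserved healthy-donor human PBMC, recovered 2 h at 37°C/5% CO2, then 100k cells/well in RPMI/10% FBS exposed 24 h at 37°C to a 10-point half-log dilution series (0.5% final DMSO). Supernatant IFNα-2a quantified by MSD electrochemiluminescence immunoassay. For the ratio, divided by the IL-12p40 EC50 from the same PBMC screen.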

[1] = Cytotoxicity against human MT4 cells assessed as reduction in cell viability measured after 4 to 5 days by celltiter-glo assay; assay type: cell-based; settings: time 4-5 day
[2] = Selectivity index, ratio of CC50 for human MT4 cells to EC50 for TLR8 in human cryopreserved PBMC assessed as induction of IL-12p40 production
Toll-like receptor 8 = target: T2, Toll-like receptor 8 (Homo sapiens, UniProt Q9NR97); test: Agonist activity at TLR8 in human cryopreserved PBMC assessed as induction of IL-12p40 production measured after 24 hrs
T2 sequence (Q9NR97 whole entry): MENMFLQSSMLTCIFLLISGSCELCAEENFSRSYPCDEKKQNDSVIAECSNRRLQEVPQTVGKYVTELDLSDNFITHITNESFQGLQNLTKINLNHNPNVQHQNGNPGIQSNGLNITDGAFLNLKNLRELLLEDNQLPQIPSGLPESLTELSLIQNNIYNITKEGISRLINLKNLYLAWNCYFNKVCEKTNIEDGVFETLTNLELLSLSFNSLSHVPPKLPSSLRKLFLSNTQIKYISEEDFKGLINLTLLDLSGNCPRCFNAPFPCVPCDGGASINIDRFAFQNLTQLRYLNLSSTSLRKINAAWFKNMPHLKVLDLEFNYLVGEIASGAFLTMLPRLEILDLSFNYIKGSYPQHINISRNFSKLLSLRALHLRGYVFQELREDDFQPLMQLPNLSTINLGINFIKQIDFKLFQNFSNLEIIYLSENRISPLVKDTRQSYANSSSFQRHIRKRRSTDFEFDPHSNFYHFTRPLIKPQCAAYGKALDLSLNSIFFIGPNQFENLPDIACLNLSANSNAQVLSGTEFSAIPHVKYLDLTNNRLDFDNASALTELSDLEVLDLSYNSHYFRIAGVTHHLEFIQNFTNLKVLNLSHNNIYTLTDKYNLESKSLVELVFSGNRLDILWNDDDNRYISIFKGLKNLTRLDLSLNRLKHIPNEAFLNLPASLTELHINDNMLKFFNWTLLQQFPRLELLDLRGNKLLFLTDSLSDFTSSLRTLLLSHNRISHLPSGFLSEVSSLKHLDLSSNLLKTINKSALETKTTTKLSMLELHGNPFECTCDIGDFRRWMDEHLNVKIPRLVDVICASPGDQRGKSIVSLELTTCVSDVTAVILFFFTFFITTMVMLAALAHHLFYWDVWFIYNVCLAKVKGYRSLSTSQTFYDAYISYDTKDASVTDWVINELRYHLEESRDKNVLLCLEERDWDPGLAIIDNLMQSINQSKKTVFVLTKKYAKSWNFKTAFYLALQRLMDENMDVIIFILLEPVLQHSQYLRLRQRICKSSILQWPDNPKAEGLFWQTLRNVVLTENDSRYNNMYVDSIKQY

Homo sapiens = species on record: Homo sapiens; test: Selectivity ratio of EC50 for TLR7 in human cryopreserved PBMC assessed as induction of IFNalpha production to EC50 for TLR8 in human cryopreserved PBMC assessed as induction of IL-12p40 production
How it was run: as §1, with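 “immunoassay. Normalized to 10 µM GS-9620 positive and DMSO negative controls; EC50 from 4-parameter logistic fit.” for “immunoassay.”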

[3] = Apparent permeability across apical to basolateral side in human Caco2 cells measured after 1 to 2 hrs by LC-MS/MS analysis; settings: Caco-2
[4] = Apparent permeability across basolateral to apical side in human Caco2 cells measured after 1 to 2 hrs by LC-MS/MS analysis; settings: Caco-2
[5] = Clearance in rat hepatic microsomes at 2 uM measured up to 60 mins in presence of NADPH generating system by LC-MS/MS analysis; assay type: ADME, Microsome; settings: liver microsomes
[6] = Clearance in dog hepatic microsomes at 2 uM measured up to 60 mins in presence of NADPH generating system by LC-MS/MS analysis; assay type: ADME, Canis lupus familiaris, Microsome; settings: liver microsomes
[7] = Clearance in cynomolgus monkey hepatic microsomes at 2 uM measured up to 60 mins in presence of NADPH generating system by LC-MS/MS analysis; assay type: ADME, Macaca fascicularis, Microsome; settings: liver microsomes
[8] = Clearance in human hepatic microsomes at 2 uM measured up to 60 mins in presence of NADPH generating system by LC-MS/MS analysis; assay type: ADME, Microsome; settings: liver microsomes
[9] = Drug metabolism in human hepatocytes assessed as core oxidation; assay type: ADME, cell-based, Hepatocyte
[10] = Dissociation constant, pKa of the compound; assay type: physicochemical

Row | Structure (SMILES) | EC50 (Toll-like receptor 7) | CC50 [1] | EC50 (Toll-like receptor 8) | further results
1 | CCCCC[C@](C)(CO)Nc1nc(N)nc2cccnc12 | 20 µM | 17 µM | 0.58 µM | Ratio CC50/EC50 [2]: 29
2 | CCCC[C@](C)(CO)Nc1nc(N)nc2cccnc12 | 15 µM | 31 µM | 0.17 µM | Ratio EC50 (Homo sapiens): > 80; Ratio CC50/EC50 [2]: 182; Papp A→B [3]: 29 ×10⁻⁶ cm/s; Papp B→A [4]: 29 ×10⁻⁶ cm/s; CLhep predicted at 2 µM [5]: 58.3 mL/min/kg; CLhep predicted at 2 µM [6]: 23.3 mL/min/kg; CLhep predicted at 2 µM [7]: 21.7 mL/min/kg; CLhep predicted at 2 µM [8]: 13.3 mL/min/kg; Drug metabolism [9]: Metabolite_Detected
3 | CCCCC(CO)(CCCC)Nc1nc(N)nc2cccnc12 | > 50 µM | 38 µM | > 50 µM | 
4 | CCCC[C@@H](Nc1nc(N)nc2cccnc12)C(=O)NC | > 50 µM |  | > 50 µM | 
5 | CCCC[C@@H](CO)Nc1cc(N)nc2ccccc12 | > 50 µM |  | > 50 µM | 
6 | CCCC[C@@H](Nc1nc(N)nc2cccnc12)C(N)=O | > 50 µM |  | 36 µM | 
7 | CCC[C@H](CO)Nc1nc(N)nc2cccnc12 | > 50 µM |  | 19 µM | 
8 | CCCC[C@H](CO)Nc1nc(N)nc2cccnc12 | > 50 µM | 7.8 µM | 0.79 µM | pKa [10]: 6.8; Ratio CC50/EC50 [2]: 10
9 | CCCC[C@H](CN)Nc1nc(N)nc2cccnc12 | > 50 µM |  | 25 µM | 
10 | CCCC[C@@H](CO)Nc1nc(N)nc2cccnc12 | 0.91 µM |  | 0.42 µM | 
11 | CCCN(CCC)C(=O)C1=Cc2ccc(-c3ccc(C(=O)N4CCCC4)cc3)cc2N=C(N)C1 [MOTOLIMOD] | > 30 µM |  | 1.3 µM | 
12 | CCCC[C@](C)(CO)Nc1nc(N)nc2cc(Cl)cnc12 | > 42 µM | 22 µM | 0.27 µM | pKa [10]: 6.4; CLhep predicted at 2 µM [5]: 56.7 mL/min/kg; CLhep predicted at 2 µM [6]: 30 mL/min/kg; CLhep predicted at 2 µM [7]: 23.3 mL/min/kg; CLhep predicted at 2 µM [8]: 16.7 mL/min/kg
13 | CCCCC[C@H](CO)Nc1nc(N)nc2cccnc12 | > 20 µM |  | 3.33 µM | 
14 | CCC[C@](C)(CO)Nc1nc(N)nc2cccnc12 | > 50 µM | > 50 µM | 2.4 µM | Ratio CC50/EC50 [2]: >21
15 | CCCC[C@@H](CO)Nc1nc(N)nc2ccccc12 | 0.57 µM |  | 0.71 µM | 
